Test results from ChEMBL document CHEMBL5096187, “Efficient Synthesis and Bioevaluation of Novel Dual Tubulin/Histone Deacetylase 3 Inhibitors as Potential Anticancer Agents” (J Med Chem, 2021).
Active and inactive are the calls of the source. No cut-off for these calls is given here.

What was measured:
[1] = Nephrotoxicity in C57BL/6 mouse assessed as effect on globulin GLO level in serum; format: toxicity; settings: in vivo
[2] = Cardiotoxicity in C57BL/6 mouse ssessed as effect on heart rate by ECG analysis; format: toxicity
Method in brief: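 Mice aged 6–8 weeks dosed by intragastric gavage once daily for 14 days; ECG and heart rate recorded on a PowerLab system.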

B16-F10 [3] = experiment: Induction of apoptosis in mouse B16-F10 cells assessed as viable cells at 100 nM incubated for 48 hrs by Annexin V-FITC/PI analysis (reference value: 98.3 %); format: functional; settings: read-out: Activity
B16-F10 [4] = experiment: Induction of apoptosis in mouse B16-F10 cells assessed as viable cells at 50 nM incubated for 48 hrs by Annexin V-FITC/PI analysis (reference value: 98.3 %); format: functional; settings: read-out: Activity
B16-F10 [5] = experiment: Induction of apoptosis in mouse B16-F10 cells assessed as viable cells at 25 nM incubated for 48 hrs by Annexin V-FITC/PI analysis (reference value: 98.3 %); format: functional; settings: read-out: Activity
[6] = Antiproliferative activity against human YCC3/7 cells assessed as inhibition of cell viability; format: functional, cell-based
[7] = Toxicity in C57BL/6 mouse allografted with mouse B16-F10 cells assessed as morphological abnormalities in kidney at 10 mg/kg, ip administered for 14 days by H and E staining based analysis; format: organism-based; settings: in vivo, 336 h, time 14 day
Method in brief: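 C57BL/6 mice with subcutaneous B16-F10 allografts, n = 8 per group, given i.p. injections once daily for 14 days. Single agents at 10 mg/kg; combination at 5 + 5 mg/kg. Vehicle: ethanol/polyoxyethylene castor oil/saline 1.25:1.25:7.5. Liver and kidney fixed in 4% paraformaldehyde, paraffin-embedded, H&E stained and examined by microscopy.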

B16-F10 [8] = experiment: Induction of cell cycle arrest in mouse B16-F10 cells assessed as accumulation of cells in G2/M phase at 25 nM measured after 48 hrs by PI/RNaseA staining based flow cytometry analysis (Rvb= 5.76%); format: functional
B16-F10 [9] = experiment: Inhibition of cell migration in mouse B16-F10 cells assessed as reduction in wound area ratio measured at 50 nM incubated for 24 hrs by wound healing assay; format: functional; set-up: scale not given: the % may be the effect or the level left
Method in brief: (§1)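 Confluent B16-F10 monolayers, seeded overnight, were scratched with a pipette tip and washed to remove debris. Cells were then treated, and phase-contrast images were taken at 0 and 24 h. Migration distance or wound area measured manually against DMSO control; n = 3.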

B16-F10 [10] = experiment: Induction of apoptosis in mouse B16-F10 cells assessed as early apoptotic cells at 100 nM incubated for 48 hrs by Annexin V-FITC/PI analysis (reference value: 1.68 %); format: functional
[11] = Hepatotoxicity in C57BL/6 mouse assessed as effect on ALB level in serum; format: toxicity
[12] = Antiproliferative activity against human YCC-11 cells assessed as inhibition of cell viability; format: functional, cell-based
B16-F10 [13] = experiment: Induction of apoptosis in mouse B16-F10 cells assessed as early apoptotic cells at 50 nM incubated for 48 hrs by Annexin V-FITC/PI analysis (reference value: 1.68 %); format: functional
[14] = Nephrotoxicity in C57BL/6 mouse assessed as effect on urea level in serum; format: toxicity; settings: in vivo
B16-F10 [15] = experiment: Inhibition of colony formation in mouse B16-F10 cells assessed as reduction in number of colonies at 100 nM incubated for 24 hrs; format: functional, cell-based
Method in brief: (§2)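 1000 B16-F10 cells seeded and cultured 24 h at 37 °C, then exposed to compound for 24 h. Medium was then replaced and cells grown 10–14 days. Colonies fixed with 4% paraformaldehyde for 30 min, stained with 0.1% crystal violet for 15 min, and counted; n = 3 versus DMSO.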

B16-F10 [16] = experiment: Inhibition of colony formation in mouse B16-F10 cells assessed as reduction in number of colonies incubated for 24 hrs; format: functional, cell-based; settings: dose 25-100 nM, DDE = dose-dependent effect; method in brief: as §2
B16-F10 [17] = experiment: Induction of cell cycle arrest in mouse B16-F10 cells assessed as accumulation of cells in G2/M phase at 100 nM measured after 48 hrs by PI/RNaseA staining based flow cytometry analysis (Rvb= 5.76%); format: functional
B16-F10 [18] = experiment: Induction of apoptosis in mouse B16-F10 cells assessed as late apoptotic cells at 50 nM incubated for 48 hrs by Annexin V-FITC/PI analysis (reference value: 1.68 %); format: functional
B16-F10 [19] = experiment: Induction of apoptosis in mouse B16-F10 cells assessed as necrotic cells at 100 nM incubated for 48 hrs by Annexin V-FITC/PI analysis (reference value: 0.012 %); format: functional
B16-F10 [20] = experiment: Antiproliferative activity against mouse B16-F10 cells assessed as inhibition of cell viability measured for 48 hrs by microplate reader based MTT assay; format: functional; settings: B16-F10, 48 h
Method in brief: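 Cells grown in RPMI-1640 with 10% FBS and seeded at 5000 cells/well. After overnight attachment, compound was added in medium with 0.1% DMSO for 48 h at 37 °C. Read-out was MTT for HCT-116, B16-F10 and A549, and CCK-8 for Jurkat (0.5 mg/mL, 4 h), with absorbance at 570 nm. IC50 from nonlinear regression; at least three independent experiments.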

Tubulin (Sus scrofa) = Tubulin (Sus scrofa) (UniProt P02554+P02550); experiment: Inhibition of pig brain tubulin polymerization at 10 uM measured after 20 mins by spectrometric method relative to control
Method in brief: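 Pig brain tubulin was purified by three assembly/disassembly cycles and then phosphocellulose chromatography. Compound at 10 μM in PEM buffer with 1 mM GTP and 5% glycerol at 37 °C. Polymerization followed at 340 nm; inhibition taken at 20 min versus vehicle control.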

Histone deacetylase 1 = Histone deacetylase 1 (Homo sapiens, UniProt Q13547); experiment: Inhibition of full length recombinant human HDAC1 (1 to 482 residues) expressed in Baculovirus system using Ac-Leu-Gly-Lys (Ac)-AMC as substrate pretreated for 5 mins followed by substrate addition and measured after 30 mins
B16-F10 [21] = experiment: Induction of apoptosis in mouse B16-F10 cells assessed as necrotic cells at 25 nM incubated for 48 hrs by Annexin V-FITC/PI analysis (reference value: 0.012 %); format: functional
B16-F10 [22] = experiment: Inhibition of cell migration in mouse B16-F10 cells assessed as reduction in wound area ratio measured at 100 nM incubated for 24 hrs by wound healing assay; format: functional; set-up: scale not given: the % may be the effect or the level left; method in brief: as §1
B16-F10 [23] = experiment: Induction of cell cycle arrest in mouse B16-F10 cells assessed as accumulation of cells in G2/M phase at 50 nM measured after 48 hrs by PI/RNaseA staining based flow cytometry analysis (Rvb= 5.76%); format: functional
B16-F10 [24] = experiment: Induction of apoptosis in mouse B16-F10 cells assessed as necrotic cells at 50 nM incubated for 48 hrs by Annexin V-FITC/PI analysis (reference value: 0.012 %); format: functional
B16-F10 [25] = experiment: Upregulation of AC-H3 in mouse B16-F10 cells incubated for 12 hrs by Western blot analysis; format: functional, cell-based; settings: dose 20-200 nM, DDE = dose-dependent effect
Method in brief: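 B16-F10 cells (5 × 10⁵/well) treated 12 h with DMSO or compound, lysed in RIPA buffer. 30 μg protein separated by SDS-PAGE and blotted onto PVDF. Blocked 5% BSA 2 h, primary antibody overnight at 4 °C, secondary 1.5 h. Ac-H3 probed, with histone H3 and GAPDH as loading controls; band density quantified; three independent experiments.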

[26] = Hepatotoxicity in C57BL/6 mouse assessed as effect on AST level in serum; format: toxicity

Histone deacetylase 1, sequence (Q13547 whole entry, the tested form may be a part): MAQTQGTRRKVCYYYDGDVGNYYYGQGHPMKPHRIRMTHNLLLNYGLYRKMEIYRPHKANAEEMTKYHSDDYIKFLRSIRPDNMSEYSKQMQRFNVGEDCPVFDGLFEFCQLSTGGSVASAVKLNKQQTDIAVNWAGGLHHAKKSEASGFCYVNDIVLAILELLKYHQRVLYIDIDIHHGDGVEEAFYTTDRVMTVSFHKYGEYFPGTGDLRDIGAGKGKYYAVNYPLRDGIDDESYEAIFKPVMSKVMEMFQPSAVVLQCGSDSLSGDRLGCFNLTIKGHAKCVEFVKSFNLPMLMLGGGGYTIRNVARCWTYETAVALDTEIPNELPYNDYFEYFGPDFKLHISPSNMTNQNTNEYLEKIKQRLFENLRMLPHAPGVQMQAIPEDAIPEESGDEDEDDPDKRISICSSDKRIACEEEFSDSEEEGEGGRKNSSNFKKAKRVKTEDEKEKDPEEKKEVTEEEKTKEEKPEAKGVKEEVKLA
Tubulin (Sus scrofa), sequence (P02550 whole entry, looked up): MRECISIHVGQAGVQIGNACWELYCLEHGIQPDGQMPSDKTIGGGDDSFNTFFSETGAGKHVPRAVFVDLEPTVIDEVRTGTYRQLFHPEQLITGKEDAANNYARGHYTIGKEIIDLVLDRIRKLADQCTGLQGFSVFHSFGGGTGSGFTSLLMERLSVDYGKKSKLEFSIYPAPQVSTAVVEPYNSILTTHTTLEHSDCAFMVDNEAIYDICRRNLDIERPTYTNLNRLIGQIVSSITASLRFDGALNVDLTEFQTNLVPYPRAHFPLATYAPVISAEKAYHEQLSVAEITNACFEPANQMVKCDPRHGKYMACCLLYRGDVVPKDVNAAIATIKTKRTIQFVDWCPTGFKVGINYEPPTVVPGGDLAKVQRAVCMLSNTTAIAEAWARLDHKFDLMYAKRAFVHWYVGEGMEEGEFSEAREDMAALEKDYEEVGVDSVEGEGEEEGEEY
Tubulin (Sus scrofa), sequence (P02554 whole entry, looked up): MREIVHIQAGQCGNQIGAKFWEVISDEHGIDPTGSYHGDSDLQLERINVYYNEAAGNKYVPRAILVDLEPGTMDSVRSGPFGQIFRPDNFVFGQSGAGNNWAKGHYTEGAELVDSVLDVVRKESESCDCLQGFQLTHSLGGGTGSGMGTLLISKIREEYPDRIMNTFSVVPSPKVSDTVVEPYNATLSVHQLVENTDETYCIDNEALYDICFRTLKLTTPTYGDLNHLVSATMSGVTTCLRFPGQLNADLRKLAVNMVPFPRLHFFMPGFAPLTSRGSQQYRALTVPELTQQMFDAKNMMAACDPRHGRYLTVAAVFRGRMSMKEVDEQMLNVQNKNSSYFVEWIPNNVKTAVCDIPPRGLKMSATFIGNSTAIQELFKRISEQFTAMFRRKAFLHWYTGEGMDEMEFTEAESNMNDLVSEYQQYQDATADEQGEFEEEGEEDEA

With `COc1cc(C(=O)c2csc(-c3ccc(NC(=O)CCCC(=O)Nc4ccccc4N)cc3)n2)cc(OC)c1OC` the Activity [1] was “Non-Toxic”, the Activity [2] was “Non-Toxic” and the viability at 0.1 µM (B16-F10 [3]) was 31.6%. For the same compound, the viability at 0.05 µM (B16-F10 [4]) was 58.9%, the viability at 0.025 µM (B16-F10 [5]) was 89.1% and the IC50 [6] was 0.56 µM. The Activity [7] was “Non-Toxic”, the Activity (B16-F10 [8]) was 15.98% and the Activity (B16-F10 [9]) was 17.63%. The Activity (B16-F10 [10]) was 5.83%, the Activity [11] was “Non-Toxic” and the IC50 [12] was 0.3 µM. For the same compound, the Activity (B16-F10 [13]) was 7.09%, the Activity [14] was “Non-Toxic” and the Activity (B16-F10 [15]) was “Active”. For the same compound, the Activity (B16-F10 [16]) was “Dde”, the Activity (B16-F10 [17]) was 83.26% and the Activity (B16-F10 [18]) was 32.3%. The Activity (B16-F10 [19]) was 1.29%, the IC50 (B16-F10 [20]) was 0.07 µM and the inhibition (Tubulin (Sus scrofa)) was 70%. For the same compound, the IC50 (Histone deacetylase 1) was 9.04 µM, the Activity (B16-F10 [21]) was 0% and the Activity (B16-F10 [22]) was 7.18%. For the same compound, the Activity (B16-F10 [23]) was 66.32%, the Activity (B16-F10 [24]) was 1.9% and the Activity (B16-F10 [25]) was “Dde”. For the same compound, the Activity [26] was “Non-Toxic”.
